# According to ChEMBL document CHEMBL4261538, “Synthesis and molecular docking studies of xanthone attached amino acids as potential antimicrobial and anti-inflammatory agents” (Medchemcomm, 2017):
# Activity calls are given as the source filed them. No cut-off for these calls is given here.
# How the values were obtained:
# [1] = system: Staphylococcus aureus; assay: Antibacterial activity against Staphylococcus aureus at 25 ug/ml incubated for 24 hrs by agar well diffusion method; assay type: functional; details: read-out: DIZ
# Procedure, shortened: (§1)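 Bacteria grown in nutrient broth at 37 °C for 24 h, then subcultured at room temperature. Compounds dissolved in DMSO at 5 mg mL⁻¹ and 5–20 µL added to 6 mm wells, giving 25, 50, 75, 100 µg per well. Gentamicin was the positive control and DMSO the negative control. Plates held at 37 °C for 24 h, then inhibition zone diameter (mm) measured. Values are means of three determinations.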
# [2] = system: Staphylococcus aureus; assay: Antibacterial activity against Staphylococcus aureus at 50 ug/ml incubated for 24 hrs by agar well diffusion method; assay type: functional; details: read-out: DIZ; procedure, shortened: as §1
# [3] = system: Staphylococcus aureus; assay: Antibacterial activity against Staphylococcus aureus at 75 ug/ml incubated for 24 hrs by agar well diffusion method; assay type: functional; details: read-out: DIZ; procedure, shortened: as §1
# [4] = system: Staphylococcus aureus; assay: Antibacterial activity against Staphylococcus aureus at 100 ug/ml incubated for 24 hrs by agar well diffusion method; assay type: functional; details: read-out: DIZ; procedure, shortened: as §1
# [5] = system: Bacillus subtilis; assay: Antibacterial activity against Bacillus subtilis at 25 ug/ml incubated for 24 hrs by agar well diffusion method; assay type: functional; details: for zone of inhibition at 25 µg/mL: read-out: DIZ; procedure, shortened: as §1
# [6] = system: Bacillus subtilis; assay: Antibacterial activity against Bacillus subtilis at 50 ug/ml incubated for 24 hrs by agar well diffusion method; assay type: functional; details: for zone of inhibition at 50 µg/mL: read-out: DIZ; procedure, shortened: as §1
# [7] = system: Bacillus subtilis; assay: Antibacterial activity against Bacillus subtilis at 75 ug/ml incubated for 24 hrs by agar well diffusion method; assay type: functional; details: read-out: DIZ; procedure, shortened: as §1
# [8] = system: Bacillus subtilis; assay: Antibacterial activity against Bacillus subtilis at 100 ug/ml incubated for 24 hrs by agar well diffusion method; assay type: functional; details: read-out: DIZ; procedure, shortened: as §1
# [9] = system: Escherichia coli; assay: Antibacterial activity against Escherichia coli at 25 ug/ml incubated for 24 hrs by agar well diffusion method; assay type: functional; details: read-out: DIZ; procedure, shortened: as §1
# [10] = system: Escherichia coli; assay: Antibacterial activity against Escherichia coli at 50 ug/ml incubated for 24 hrs by agar well diffusion method; assay type: functional; details: read-out: DIZ; procedure, shortened: as §1
# [11] = system: Escherichia coli; assay: Antibacterial activity against Escherichia coli at 75 ug/ml incubated for 24 hrs by agar well diffusion method; assay type: functional; details: read-out: DIZ; procedure, shortened: as §1
# [12] = system: Escherichia coli; assay: Antibacterial activity against Escherichia coli at 100 ug/ml incubated for 24 hrs by agar well diffusion method; assay type: functional; details: read-out: DIZ; procedure, shortened: as §1
# [13] = system: Klebsiella pneumoniae; assay: Antibacterial activity against Klebsiella pneumoniae at 25 ug/ml incubated for 24 hrs by agar well diffusion method; assay type: functional; details: for zone of inhibition at 25 µg/mL: read-out: DIZ; procedure, shortened: as §1
# [14] = system: Klebsiella pneumoniae; assay: Antibacterial activity against Klebsiella pneumoniae at 50 ug/ml incubated for 24 hrs by agar well diffusion method; assay type: functional; details: for zone of inhibition at 50 µg/mL: read-out: DIZ; procedure, shortened: as §1
# [15] = system: Klebsiella pneumoniae; assay: Antibacterial activity against Klebsiella pneumoniae at 75 ug/ml incubated for 24 hrs by agar well diffusion method; assay type: functional; details: for zone of inhibition at 75 µg/mL: read-out: DIZ; procedure, shortened: as §1
# [16] = system: Klebsiella pneumoniae; assay: Antibacterial activity against Klebsiella pneumoniae at 100 ug/ml incubated for 24 hrs by agar well diffusion method; assay type: functional; details: for zone of inhibition at 100 µg/mL: read-out: DIZ; procedure, shortened: as §1
# [17] = system: Aspergillus niger; assay: Antifungal activity against Aspergillus niger at 25 ug/ml incubated for 48 hrs by agar well diffusion method; assay type: functional; details: read-out: DIZ
# Procedure, shortened: (§2)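 Compounds dissolved in DMSO at 5 mg mL⁻¹ and 5–20 µL added to 6 mm wells, giving 25, 50, 75, 100 µg per well. Bavistin was the positive control and DMSO the negative control. Plates incubated at 28 °C for 48 h, then inhibition zone diameter (mm) measured. Values are means of three determinations.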
# [18] = system: Aspergillus niger; assay: Antifungal activity against Aspergillus niger at 50 ug/ml incubated for 48 hrs by agar well diffusion method; assay type: functional; details: read-out: DIZ; procedure, shortened: as §2
# [19] = system: Aspergillus niger; assay: Antifungal activity against Aspergillus niger at 75 ug/ml incubated for 48 hrs by agar well diffusion method; assay type: functional; details: read-out: DIZ; procedure, shortened: as §2
# [20] = system: Aspergillus niger; assay: Antifungal activity against Aspergillus niger at 100 ug/ml incubated for 48 hrs by agar well diffusion method; assay type: functional; details: read-out: DIZ; procedure, shortened: as §2
# [21] = system: Candida albicans; assay: Antifungal activity against Candida albicans at 25 ug/ml incubated for 48 hrs by agar well diffusion method; assay type: functional; details: for zone of inhibition at 25 µg/mL: read-out: DIZ; procedure, shortened: as §2
# [22] = system: Candida albicans; assay: Antifungal activity against Candida albicans at 50 ug/ml incubated for 48 hrs by agar well diffusion method; assay type: functional; details: for zone of inhibition at 50 µg/mL: read-out: DIZ; procedure, shortened: as §2
# [23] = system: Candida albicans; assay: Antifungal activity against Candida albicans at 75 ug/ml incubated for 48 hrs by agar well diffusion method; assay type: functional; details: read-out: DIZ; procedure, shortened: as §2
# [24] = system: Candida albicans; assay: Antifungal activity against Candida albicans at 100 ug/ml incubated for 48 hrs by agar well diffusion method; assay type: functional; details: read-out: DIZ; procedure, shortened: as §2
# [25] = system: Fusarium oxysporum; assay: Antifungal activity against Fusarium oxysporum at 25 ug/ml incubated for 48 hrs by agar well diffusion method; assay type: functional; details: for zone of inhibition at 25 µg/mL: read-out: DIZ; procedure, shortened: as §2
# [26] = system: Fusarium oxysporum; assay: Antifungal activity against Fusarium oxysporum at 50 ug/ml incubated for 48 hrs by agar well diffusion method; assay type: functional; details: for zone of inhibition at 50 µg/mL: read-out: DIZ; procedure, shortened: as §2
# [27] = system: Fusarium oxysporum; assay: Antifungal activity against Fusarium oxysporum at 75 ug/ml incubated for 48 hrs by agar well diffusion method; assay type: functional; details: read-out: DIZ; procedure, shortened: as §2
# [28] = system: Fusarium oxysporum; assay: Antifungal activity against Fusarium oxysporum at 100 ug/ml incubated for 48 hrs by agar well diffusion method; assay type: functional; details: read-out: DIZ; procedure, shortened: as §2
# [29] = system: Erythrocyte; assay: Anti-inflammatory activity in human RBC assessed as inhibition of hypotonic solution-induced hemolysis after 10 mins by spectrophotometric method; assay type: functional, cell-based
# Procedure, shortened: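 Human blood (heparinized) washed with 0.9% saline, packed cells made into a 40% v/v stock in isotonic phosphate buffer (154 mM NaCl, 10 mM sodium phosphate, pH 7.4). Stock RBC mixed with hypotonic buffer (50 mM NaCl, 10 mM phosphate, pH 7.4) plus sample at 20–100 µg mL⁻¹.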
Structure (SMILES),zone of inhibition at 25 µg/mL [1] [mm],zone of inhibition at 50 µg/mL [2] [mm],zone of inhibition at 75 µg/mL [3] [mm],zone of inhibition at 100 µg/mL [4] [mm],zone of inhibition at 25 µg/mL [5] [mm],zone of inhibition at 75 µg/mL [7] [mm],zone of inhibition at 100 µg/mL [8] [mm],zone of inhibition at 25 µg/mL [9] [mm],zone of inhibition at 50 µg/mL [10] [mm],zone of inhibition at 75 µg/mL [11] [mm],zone of inhibition at 100 µg/mL [12] [mm],zone of inhibition at 25 µg/mL [17] [mm],zone of inhibition at 50 µg/mL [18] [mm],zone of inhibition at 75 µg/mL [19] [mm],zone of inhibition at 100 µg/mL [20] [mm],zone of inhibition at 75 µg/mL [23] [mm],zone of inhibition at 100 µg/mL [24] [mm],zone of inhibition at 75 µg/mL [27] [mm],zone of inhibition at 100 µg/mL [28] [mm],IC50 [29] [µg/mL],further results
CC(C)(C)OC(=O)NCC(=O)Oc1ccc2c(=O)c3ccccc3oc2c1,7,12,16,22,6,16,20,7,3,16,21,5,9,12,15,14,16,13,15,66,zone of inhibition at 50 µg/mL [6]: 12 mm; zone of inhibition at 25 µg/mL [13]: 16 mm; zone of inhibition at 50 µg/mL [14]: 12 mm; zone of inhibition at 75 µg/mL [15]: 17 mm; zone of inhibition at 100 µg/mL [16]: 23 mm; zone of inhibition at 25 µg/mL [21]: 7 mm; zone of inhibition at 50 µg/mL [22]: 10 mm; zone of inhibition at 25 µg/mL [25]: 4 mm; zone of inhibition at 50 µg/mL [26]: 9 mm
CC(C)[C@H](NC(=O)OC(C)(C)C)C(=O)Oc1ccc2c(=O)c3ccccc3oc2c1,10,13,17,22,7,19,22,8,13,18,20,7,13,16,20,15,21,20,23,76,zone of inhibition at 50 µg/mL [6]: 13 mm; zone of inhibition at 25 µg/mL [13]: 5 mm; zone of inhibition at 50 µg/mL [14]: 11 mm; zone of inhibition at 75 µg/mL [15]: 19 mm; zone of inhibition at 100 µg/mL [16]: 24 mm; zone of inhibition at 25 µg/mL [21]: 10 mm; zone of inhibition at 50 µg/mL [22]: 13 mm; zone of inhibition at 25 µg/mL [25]: 9 mm; zone of inhibition at 50 µg/mL [26]: 14 mm
O=c1c2ccccc2oc2cc(O)ccc12,4,7,11,14,,6,10,3,7,11,13,4,7,9,11,6,10,5,9,90,diameter of the inhibition zone (DIZ) [5]: inactive; diameter of the inhibition zone (DIZ) [6]: inactive; diameter of the inhibition zone (DIZ) [13]: inactive; diameter of the inhibition zone (DIZ) [14]: inactive; diameter of the inhibition zone (DIZ) [15]: inactive; diameter of the inhibition zone (DIZ) [16]: inactive; diameter of the inhibition zone (DIZ) [21]: inactive; diameter of the inhibition zone (DIZ) [22]: inactive; diameter of the inhibition zone (DIZ) [25]: inactive; diameter of the inhibition zone (DIZ) [26]: inactive
